This is an account of results in ChEMBL document CHEMBL1158625, “Design of 1-piperazinyl-4-arylphthalazines as potent Smoothened antagonists” (Bioorg Med Chem Lett, 2010).

A short description of series [1]: Clearance in cynomolgus monkey at 0.5 mg/kg, iv. The series is classed as ADME, organism-based, Macaca fascicularis. Also on record: dose 0.5 mg/kg, route intravenous. The note with it: in vivo.
A short description of series [2]: Volume of distribution at steady state in cynomolgus monkey at 0.5 mg/kg, iv. The series is classed as ADME, organism-based, Macaca fascicularis. Also on record: dose 0.5 mg/kg, route intravenous. Particulars: in vivo, read-out: Vdss.
A short description of series [3]: Half life in cynomolgus monkey at 0.5 mg/kg, iv. In kind it is ADME, organism-based, Macaca fascicularis. Also on record: dose 0.5 mg/kg, route intravenous. Particulars: in vivo.
A short description of series [4]: Oral bioavailability in cynomolgus monkey at 2 mg/kg. In kind it is ADME, organism-based, Macaca fascicularis. Particulars: in vivo.
Series [5] in a line: Volume of distribution at steady state in mouse at 1 mg/kg, iv. The note with it: in vivo, read-out: Vdss. The series is classed as ADME, organism-based. Also on record: dose 1 mg/kg, route intravenous.
Series [6] in a line: Half life in mouse at 1 mg/kg, iv. The series is classed as ADME, organism-based. Also on record: dose 1 mg/kg, route intravenous. The note with it: in vivo.
Series [7] is described as follows: Oral bioavailability in mouse at 2 mg/kg. The series is classed as ADME, organism-based. Particulars: in vivo.
Series [8] in a line: Clearance in dog at 0.5 mg/kg, iv. The series is classed as ADME, organism-based, Canis lupus familiaris. Also on record: dose 0.5 mg/kg, route intravenous. Particulars: in vivo.
Series [9] can be described thus: Volume of distribution at steady state in dog at 0.5 mg/kg, iv. In kind it is ADME, organism-based, Canis lupus familiaris. Also on record: dose 0.5 mg/kg, route intravenous. Particulars: in vivo, read-out: Vdss.
Series [10] is described as follows: Half life in dog at 0.5 mg/kg, iv. The series is classed as ADME, organism-based, Canis lupus familiaris. Also on record: dose 0.5 mg/kg, route intravenous. The note with it: in vivo.
Series [11] can be described thus: Oral bioavailability in dog at 2 mg/kg. In kind it is ADME, organism-based, Canis lupus familiaris. The note with it: in vivo.
The target in another series is CYP2D6 (Homo sapiens, UniProt P10635). Nature of the series: Inhibition of human CYP2D6 at 3 uM by HPLC-MS. In kind it is ADME.
Series [12] is described as follows: Clearance in rat at 0.5 mg/kg, iv. Also on record: dose 0.5 mg/kg, route intravenous. Particulars: in vivo. The series is classed as ADME, organism-based.
Series [13] can be described thus: Volume of distribution at steady state in rat at 0.5 mg/kg, iv. The series is classed as ADME, organism-based. Also on record: dose 0.5 mg/kg, route intravenous. The note with it: in vivo, read-out: Vdss.
Series [14] is described as follows: Half life in rat at 0.5 mg/kg, iv. In kind it is ADME, organism-based. Also on record: dose 0.5 mg/kg, route intravenous. The note with it: in vivo.
Series [15] is described as follows: Oral bioavailability in rat at 2 mg/kg. The series is classed as ADME, organism-based. The note with it: in vivo.
The nature of series [16]: Clearance in mouse at 1 mg/kg, iv. Also on record: dose 1 mg/kg, route intravenous. The series is classed as ADME, organism-based. The note with it: in vivo.
Series [17] can be described thus: Metabolic stability in human liver microsome assessed as compound turnover after 30 mins. Particulars: liver microsomes, read-out: Stability. The series is classed as ADME. In outline: (§1)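 Pooled human or rat liver microsomes (0.25 mg/mL), 37 °C, phosphate buffer pH 7.4, test compound 1 µM; NADPH 1 mM final; quenched at 0 or 30 min with organic solvent; unchanged parent by reversed-phase LC-MS/MS; percent turnover from peak area at 30 versus 0 min.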

Series [18] is described as follows: Metabolic stability in rat liver microsome assessed as compound turnover after 30 mins. The series is classed as ADME. Particulars: liver microsomes, read-out: Stability. The essentials: as §1
The next series concerns the target CYP3A4 (Homo sapiens, UniProt P08684). Nature of the series: Inhibition of human CYP3A4 at 3 uM by HPLC-MS. The series is classed as ADME.
Another series is filed under the species Mus musculus. The experiment in a line: Reduction in Gli1 mRNA expression in mouse skin after 6 hrs of treatment by RT-PCR. In kind it is functional, organism-based. In outline:
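Mouse hind flanks depilated with wax; five days later single oral dose 2, 20 or 100 mg/kg; skin harvested after 6 h; Gli1 RNA by quantitative real-time PCR normalized to RGS (Pitx2) RNA; four mice per group, two samples each; Dunnett's method; plasma levels also measured.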

The next series has as its system Medulloblastoma cell. Nature of the series: Antitumor activity against mouse Ptch+/- p53-/- medulloblastoma cells xenografted Harlan nu/nu mouse at 10 mg/kg, po qd administered after 8 days tumor implantation measured after 15 days. Also on record: dose 10 mg/kg. The series is classed as functional, organism-based. In outline:
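Tumors from p53-/- Ptch+/- crossbred mice transplanted into immunocompromised mice; after 8 days animals randomized to compound 10 mg/kg QD oral or vehicle; tumor volume followed, reduction assessed day 15 versus treatment onset day 8; ten mice per group; Dunnett's method.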

Molecules are shown by their SMILES. The source made the active and inactive calls. No cut-off for these calls is given here.

CYP3A4, sequence (P08684 whole entry): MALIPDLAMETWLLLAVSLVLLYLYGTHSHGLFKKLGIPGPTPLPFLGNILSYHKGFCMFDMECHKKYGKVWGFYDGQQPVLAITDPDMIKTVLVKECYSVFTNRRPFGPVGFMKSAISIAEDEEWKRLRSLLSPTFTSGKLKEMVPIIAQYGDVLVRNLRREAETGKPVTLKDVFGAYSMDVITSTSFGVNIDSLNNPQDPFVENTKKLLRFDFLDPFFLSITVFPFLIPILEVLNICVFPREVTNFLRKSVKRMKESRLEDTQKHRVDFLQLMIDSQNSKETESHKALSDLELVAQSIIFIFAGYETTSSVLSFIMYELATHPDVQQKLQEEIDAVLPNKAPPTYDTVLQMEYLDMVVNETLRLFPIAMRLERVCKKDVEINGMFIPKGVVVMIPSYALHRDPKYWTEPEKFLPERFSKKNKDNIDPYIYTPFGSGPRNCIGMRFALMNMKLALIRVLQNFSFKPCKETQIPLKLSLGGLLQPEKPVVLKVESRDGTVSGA
CYP2D6, sequence (P10635 whole entry): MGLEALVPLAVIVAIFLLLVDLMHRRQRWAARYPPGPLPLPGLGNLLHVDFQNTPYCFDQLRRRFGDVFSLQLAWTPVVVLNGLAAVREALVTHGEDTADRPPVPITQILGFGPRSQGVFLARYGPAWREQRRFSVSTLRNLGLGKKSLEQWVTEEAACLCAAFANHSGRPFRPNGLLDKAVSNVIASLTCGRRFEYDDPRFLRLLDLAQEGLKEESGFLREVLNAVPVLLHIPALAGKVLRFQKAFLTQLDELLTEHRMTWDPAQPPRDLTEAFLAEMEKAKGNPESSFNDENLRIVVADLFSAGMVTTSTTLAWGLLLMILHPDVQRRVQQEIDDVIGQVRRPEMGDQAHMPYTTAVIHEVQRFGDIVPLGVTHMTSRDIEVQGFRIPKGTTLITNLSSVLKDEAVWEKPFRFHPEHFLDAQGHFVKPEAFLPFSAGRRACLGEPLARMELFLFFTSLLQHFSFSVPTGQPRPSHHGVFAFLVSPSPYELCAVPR

As for `C[C@@H]1CN(C(=O)c2ccccc2)CCN1c1nnc(-c2ccc(C(F)(F)F)cc2)c2ccccc12`, the clearance was 8.83 mL/min/kg in series [1], 3.33 mL/min/kg in series [8], 6.83 mL/min/kg in series [12] and 5 mL/min/kg in series [16]. For the same compound, the Vd in series [2] stood at 2.52 L/kg; in series [5], 1.4 L/kg; in series [9], 2.96 L/kg; in series [13], 5.07 L/kg. The half-life is 4.3 h in series [3], 3.4 h in series [6], 10 h in series [10] and 9.5 h in [14]. The bioavailability amounted to 31% in [4], 65% in series [7], 60% in [11] and 39% in series [15]. The figures for the inhibition at 3 µM against CYP2D6 and at CYP3A4 were 15% and below 10%, respectively. The metabolised at 0.5 h is 13% in series [17] and 11% in series [18]. Besides, the Activity result in the series filed under Mus musculus is “Dose-dependent effect”. Moreover, in the series on Medulloblastoma cell, the result was Active.
